Measurements from different studies.
Dipeptidyl peptidase 2: Dipeptidyl peptidase 2 (Homo sapiens, UniProt Q9UHL4)
PTGS2: Prostaglandin G/H synthase 2 (PTGS2, Homo sapiens, UniProt P35354)

Structure (SMILES)	target	effect on	action	method	concentration	inhibition [%]
CCOC(=O)c1ccc(OC(=O)CCCCCNC(=N)N)cc1	Dipeptidyl peptidase 2	enzyme activity	inhibitor	–	10 µM	83
OC(c1ccc(F)cc1)C(F)(F)CCN1CCC(O)(c2ccc(Cl)cc2)CC1 (racemic)	Sigma non-opioid intracellular receptor 1 (SIGMAR1, Cavia porcellus, UniProt Q60492)	ligand displacement	–	radioligand	10 µM	> 50
CC(C)N1CCC[C@H]1CNC(=O)c1cn(C2CCCC2)c(=O)c2c1c1ccccc1n2C	Alpha-1D adrenergic receptor (ADRA1D, Homo sapiens, UniProt P25100)	ligand displacement	–	radioligand	10 µM	9
COCc1c(-c2cc3cc(C)cc(OC)c3s2)c2c(N)ncnn2c1CN1CCNC(=O)C1	Alpha-2B adrenergic receptor (ADRA2B, Homo sapiens, UniProt P18089)	ligand displacement	–	radioligand	10 µM	34
C#Cc1n[nH]c2c(-c3cn(C(C)c4ccccn4)c(=O)[nH]c3=O)cc(F)cc12 (centres unmarked)	Ribosomal protein S6 kinase beta-1 (RPS6KB1, Homo sapiens, UniProt P23443)	enzyme activity	inhibitor	–	1 µM	-2.1
CC(C)C[C@H](NC(=O)[C@H](Cc1ccccc1)NC(=O)c1cnccn1)B(O)O	Dipeptidyl peptidase 2	enzyme activity	inhibitor	–	33 µM	78.7
Cc1ccc(-c2nc3ccccc3s2)c(-c2cccc(O)c2)c1	PTGS2	enzyme activity	inhibitor	absorbance	10 µM	29
N=C(N)c1ccc2cc(OC(=O)c3ccc(N=C(N)N)cc3)ccc2c1	Dipeptidyl peptidase 2	enzyme activity	inhibitor	–	10 µM	29
CCN(CC)CCCC[C@H](NC(=O)[C@H](CC(C)C)NC(=O)[C@H](C)NC(=O)[C@H](Cc1ccccc1)NC(=O)c1ccc(C(C)(C)C)cc1)C(=O)N[C@@H](CO)C(=O)OC	5-hydroxytryptamine receptor 1B (Htr1b, Rattus norvegicus, UniProt P28564)	ligand displacement	–	radioligand	10 µM	-11
CN(C)C(=O)COC(=O)Cc1ccc(OC(=O)c2ccc(NC(=N)N)cc2)cc1	Ubiquitin carboxyl-terminal hydrolase isozyme L3 (UCHL3, Homo sapiens, UniProt P15374)	enzyme activity	inhibitor	–	10 µM	3
CN(C)Cc1ccc(-c2nc3ccccc3s2)c(-c2ccc(O)cc2)c1	PTGS2	enzyme activity	inhibitor	absorbance	10 µM	0
O=C(Nc1cccnn1)N1CCN([C@@H]2CCOc3cc(C(F)(F)F)ccc32)CC1	Glucagon receptor (GCGR, Homo sapiens, UniProt P47871)	cell-free assay	–	–	20 µM	-1
Nc1ccc(-c2ccccc2)c(-c2nc3ccccc3s2)c1	PTGS2	enzyme activity	inhibitor	absorbance	10 µM	12.4
Cn1cc(-c2cc(F)cc(N3CCn4c(cc5c4CCCC5)C3=O)c2CO)cc(Nc2ccc(N3CCN(C4COC4)CC3)cn2)c1=O	Protein kinase C zeta type (PRKCZ, Homo sapiens, UniProt Q05513)	enzyme activity	inhibitor	–	0.1 µM	-2
CS(=O)(=O)c1ccc(-c2ncccc2-c2nc3ccccc3s2)cc1	PTGS2	enzyme activity	inhibitor	absorbance	10 µM	84.7
CC(=O)N[C@@H](CC(=O)O)C(=O)N[C@@H](CC(N)=O)C(=O)N[C@@H](CC(C)C)C(=O)N[C@H](C=O)CC(=O)O	Caspase-7 (CASP7, Homo sapiens, UniProt P55210)	enzyme activity	inhibitor	–	0.5 µM	89
Cc1ccc(-c2nc3ccccc3s2)c(-c2ccc(S(N)(=O)=O)cc2)c1	PTGS2	enzyme activity	inhibitor	absorbance	10 µM	87.3
N#Cc1ccc(NCCNCC(=O)N2N=CCC2C#N)nc1 (centres unmarked)	Dipeptidyl peptidase 2	enzyme activity	inhibitor	–	100 µM	77
Cn1cc(-c2cccc(N3CCc4c(sc5c4CC(C)(C)C5)C3=O)c2CO)cc(Nc2ccncn2)c1=O	Dual specificity tyrosine-phosphorylation-regulated kinase 3 (DYRK3, Homo sapiens, UniProt O43781)	enzyme activity	inhibitor	–	1 µM	6
Cc1ccc(-c2nc3ccccc3s2)c(-c2ccc(O)cc2)c1	PTGS2	enzyme activity	inhibitor	absorbance	10 µM	35.4
